Published values of several laboratories.
Compare with care: the assays were run in different laboratories.
MAL12: Alpha-glucosidase MAL12 (MAL12, Saccharomyces cerevisiae S288c, UniProt P53341)
MAP3K7: Mitogen-activated protein kinase kinase kinase 7 (MAP3K7, Homo sapiens, UniProt O43318)
ADRA1A: Alpha-1A adrenergic receptor (ADRA1A, Homo sapiens, UniProt P35348)
BUB1: Mitotic checkpoint serine/threonine-protein kinase BUB1 (BUB1, Homo sapiens, UniProt O43683)

| Compound | target | test | setting | endpoint | value |
| --- | --- | --- | --- | --- | --- |
| O=C1C[C@@H](c2ccc(O)cc2)Oc2cc(O)cc(O)c21 | MAL12 | enzyme activity, inhibitor, absorbance | 50 µM | inhibition | 26.5% |
| C#Cc1cnc(Nc2ccc(CO)nc2)nc1Nc1ccccc1S(C)(=O)=NC#N (stereo not shown) | MAP3K7 | enzyme activity, inhibitor | 1 µM | remaining activity | 50.4% |
| COc1cc2c3c(c1OC)-c1c(OC)ccc(-c4ccc(C#N)cc4)c1CC3N(C)CC2 (stereo not shown) | ADRA1A | ligand displacement, radioligand | 10 µM | inhibition | 83% |
| C1=C/COCc2cc(ccc2OCCN2CCCC2)Nc2nccc(n2)-c2cccc(c2)COC/1 | BUB1 | binding | 0.1 µM | remaining binding | 91% |
| O=C1C[C@@H](c2ccc(O)cc2)Oc2c(Br)c(O)c(Br)c(O)c21 | MAL12 | enzyme activity, inhibitor, absorbance | 50 µM | inhibition | 80.5% |
| CCCCC(=O)Nc1ccc(-c2ccc3ncn(CCC)c(=O)c3c2)cn1 | Wee1-like protein kinase 2 (WEE2, Homo sapiens, UniProt P0C1S8) | binding, competition with immobilised ligand | 0.5 µM | remaining binding | 100% |
| C#Cc1cc(-c2cc(Nc3nc(N[C@@H](C)c4ccc(F)cn4)ncc3Cl)n[nH]2)ccc1C=O | BUB1 | enzyme activity, inhibitor | 0.2 µM | inhibition | 35% |
| C#Cc1cnc(Nc2ccc(CO)cc2)nc1Nc1ccccc1C(=O)NC | MAP3K7 | enzyme activity, inhibitor | 1 µM | remaining activity | 76.9% |
| O=c1c(O)c(-c2ccc(O)cc2)oc2cc(O)cc(O)c12 | MAL12 | enzyme activity, inhibitor, absorbance | 50 µM | inhibition | 39.8% |
| COc1cc2c3c(c1OC)-c1c(OC)ccc(NC(C)=O)c1CC3N(C)CC2 (stereo not shown) | ADRA1A | ligand displacement, radioligand | 10 µM | inhibition | 10% |
| CC(=O)ON=C1C=CC(=C(C#N)c2ccccc2)C=C1 | Glycogen synthase kinase 3 (Plasmodium falciparum, UniProt O77344) | enzyme activity, inhibitor, ADP detection | 20 µM | activity vs control | 89% |
| C#Cc1cnc(Nc2ccnc(CO)c2)nc1Nc1ccccc1S(C)(=O)=NC#N (stereo not shown) | MAP3K7 | enzyme activity, inhibitor | 1 µM | remaining activity | 78.9% |
| CCCCCCCCCCCCCC(=O)OCC(C)(C)CC1=C(O)C(=O)c2ccccc2C1=O | MAL12 | enzyme activity, inhibitor | 50 µM | inhibition | > 70% |
